In ChEMBL document CHEMBL1131493, “Inhibitors of farnesyl protein transferase. 4-Amido, 4-carbamoyl, and 4-carboxamido derivatives of 1-(8-chloro-6,11-dihydro-5H-benzo[5,6]- cyclohepta[1,2-b]pyridin-11-yl)piperazine and 1-(3-bromo-8-chloro-6,11- dihydro-5H-benzo[5,6]cyclohepta[1,2-b]pyridin-11-yl)piperazine” (J Med Chem, 1998):

Legend:
[1] = Oral bioavailability in mouse (nude) (dose of 25 mg/kg); assay type: ADME, organism-based; conditions: in vivo
Outline: (§1)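 Serum pharmacokinetics in nude mice or cynomolgus monkeys after oral (po) or iv dosing. Compounds were given as hydrochloride salts in 20% HPβCD unless otherwise noted. Other formulations were the hydrochloride salt in saline, the micronized free base in 20% HPβCD or corn oil (po) with saline for iv, or the hydrochloride salt in 0.4% methyl cellulose (po).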

[2] = (§2) In vivo antitumor efficacy in nude mice 0-24 hr after peroral dose of 25 mg/kg expressed as Area under the curve; assay type: ADME, organism-based; design: time < 24 hr, dose 25 mg/kg, route oral; conditions: nude, mouse, po; outline: as §1
[3] = In vivo antitumor efficacy in nude mice by injecting a dose of 25 mg/kg iv and serum half-life was determined; assay type: ADME, organism-based; design: dose 25 mg/kg, route intravenous; conditions: mouse; outline: as §1
[4] = In vivo antitumor efficacy in nude mice 0-24 hr after intravenous dose of 25 mg/kg expressed as Area under the curve; assay type: ADME, organism-based; design: time < 24 hr, dose 25 mg/kg, route intravenous; conditions: mouse; outline: as §1
[5] = In vivo antitumor efficacy peroral dose of 25 mg/kg expressed as duration for which compound was present above IC50; assay type: ADME, organism-based; design: dose 25 mg/kg, route oral; conditions: po; outline: as §1
[6] = (§3) Maximal plasma concentration in nude mice after 25 mg/kg oral dose; assay type: ADME, organism-based; design: dose 25 mg/kg, route oral; conditions: mouse; outline: as §1
[7] = target: T1, Protein farnesyltransferase (Homo sapiens, UniProt P49354+P49356); experiment: In vitro inhibition of farnesyltransferase farnesylation of the H-ras oncogene; assay type: protein-complex assay
[8] = target: geranylgeranyltransferase type-I (Rattus norvegicus, UniProt P53610+Q04631); experiment: Inhibition of rat Geranylgeranyl transferase (GGPT); assay type: protein-complex assay
[9] = target: T1, Protein farnesyltransferase; experiment: Inhibition of Farnesyltransferase from Ras-CVLS or Ras-CVLL in Cos-7 monkey kidney cells; assay type: cell-based, Chlorocebus aethiops
[10] = In vivo antitumor efficacy in nude mice after peroral dose of 25 mg/kg expressed as Area under the curve; assay type: ADME, organism-based; design: dose 25 mg/kg, route oral; conditions: mouse, po; outline: as §1
Mus musculus [11] = experiment: In vivo antitumor efficacy after peroral dose of 25 mg/kg in mice expressed as duration for which compound was present above IC50; assay type: ADME, organism-based; design: dose 25 mg/kg, route oral; conditions: po; outline: as §1
[12] = In vivo antitumor efficacy in nude mice by injecting a dose of 25 mg/kg, as HCl salt in saline solution, iv and the total drug exposure was determined. (0-24hr); assay type: ADME, organism-based; design: time < 24 hr, dose 25 mg/kg, route intravenous; conditions: mouse
[13] = In vivo antitumor efficacy in nude mice by injecting a dose of 25 mg/kg, as HCl salt in saline solution, iv and the serum half-life was determined; assay type: ADME, organism-based; design: dose 25 mg/kg, route intravenous; conditions: mouse
[14] = In vivo antitumor efficacy in nude mice by injecting a dose of 25 mg/kg, as HCl salt in saline solution, perorally and the total drug exposure was determined (0-24hr); assay type: ADME, organism-based; design: time < 24 hr, dose 25 mg/kg, route oral; conditions: mouse, po
[15] = Oral bioavailability in mouse (nude) (dose 25 mg/kg i.v.); assay type: ADME, organism-based; conditions: in vivo
Mus musculus [16] = experiment: In vivo antitumor efficacy in nude mice by injecting a dose of 25 mg/kg, as HCl salt in saline solution, perorally and the duration of action was reported; assay type: ADME, organism-based; design: dose 25 mg/kg, route oral; conditions: po
[17] = as §3; assay type: ADME, organism-based; design: dose 25 mg/kg, route oral; conditions: mouse; remark: listed apart in the source
Cynomolgus monkey [18] = experiment: In vivo antitumor efficacy after peroral dose of 25 mg/kg in cynomolgus monkeys expressed as duration for which compound was present above IC50; assay type: ADME, organism-based, Macaca fascicularis; design: dose 25 mg/kg, route oral; conditions: po; outline: as §1
Mus musculus [19] = experiment: as §2; assay type: ADME, organism-based; design: time < 24 hr, dose 25 mg/kg, route oral; conditions: po, 24 h; outline: as §1
[20] = In vivo antitumor efficacy in cynomolgus monkeys 0-8 hours after peroral dose of 25 mg/kg expressed as Area under the curve; assay type: ADME, organism-based, Macaca fascicularis; design: time < 8 hr, dose 25 mg/kg, route oral; conditions: cynomolgus monkey, po; outline: as §1
[21] = In vivo antitumor efficacy expressed as maximum plasma concentration after a peroral dose of 10 mg/kg in cynomolgus monkeys; assay type: ADME, organism-based, Macaca fascicularis; design: dose 10 mg/kg, route oral; conditions: cynomolgus monkey, po; outline: as §1
[22] = target: T1, Protein farnesyltransferase; experiment: In vitro inhibition of farnesyltransferase farnesylation of H-ras at […]
Cynomolgus monkey [23] = experiment: In vivo antitumor efficacy after peroral dose of 10 mg/kg in cynomolgus monkeys expressed as duration for which compound was present above IC50; assay type: ADME, organism-based, Macaca fascicularis; design: dose 10 mg/kg, route oral; conditions: po; outline: as §1
[24] = Maximal plasma concentration in cynomolgus monkeys after 10 mg/kg oral dose; assay type: ADME, organism-based, Macaca fascicularis; design: dose 10 mg/kg, route oral; conditions: cynomolgus monkey, plasma; outline: as §1
[25] = In vivo antitumor efficacy after peroral dose of 25 mg/kg expressed as duration for which compound was present above IC50; assay type: ADME, organism-based; design: dose 25 mg/kg, route oral; conditions: po; outline: as §1
[26] = In vivo antitumor efficacy in nude mice 0-24 hr after iperoral dose of 25 mg/kg expressed as Area under the curve; assay type: ADME, organism-based; design: time < 24 hr, dose 25 mg/kg; conditions: mouse, po; outline: as §1

IC50 [7] [nM] | IC50 [8] [nM] | IC50 [9] [nM] | AUC at 24 h [12] [ng·h/mL] | half-life [13] [h] | AUC at 24 h [14] [ng·h/mL] | bioavailability [15] [%] | Time above IC50 (Mus musculus [16]) [h] | Cmax [17] [nM] | SMILES | bioavailability [1] [%] | AUC at 24 h [2] [ng·h/mL] | half-life [3] [h] | AUC at 24 h [4] [ng·h/mL] | Cmax [6] [nM] | further results
 |  |  |  |  |  |  |  |  | O=C(Cc1ccc[n+]([O-])c1)N1CCN(C2c3ccc(Cl)cc3CCc3cc(Br)cnc32)CC1 (centres undefined) | 100 | 34800 | 1 | 24000 | 45400 | Time above IC50 [5]: 6 h
380 |  | 2200 |  |  |  |  |  |  | CC(C)(C(=O)N1CCN(C2c3ccc(Cl)cc3CCc3cc(Br)cnc32)CC1)c1ccc[n+]([O-])c1 (centres undefined) | 47 | 11700 | 0.6 | 25000 | 11000 | Time above IC50 (Mus musculus [11]): 4 h
102 | > 34000 | 590 | 9510 | 0.37 | 2740 | 28.8 | 2 | 3000 | CC(=O)N1CCC(CC(=O)N2CCN(C3c4ccc(Cl)cc4CCc4cc(Br)cnc43)CC2)CC1 (centres undefined) |  |  |  |  |  | 
 |  |  |  |  |  |  |  |  | CN(C(=O)N1CCN(C2c3ccc(Cl)cc3CCc3cccnc32)CC1)c1ccncc1 (centres undefined) |  |  |  |  |  | inhibition [22]: 0%
 | > 38000 |  | 14900 | 5.7 | 17000 | 100 | 24 | 2000 | CN1CCCC(CC(=O)N2CCN(C3c4ccc(Cl)cc4CCc4cc(Br)cnc43)CC2)C1 (centres undefined) |  |  |  |  |  | 
50 | > 35000 | 750 | 9900 | 0.5 | 33300 | 100 | 4 | 80000 | CNC(=O)N1CCC(CC(=O)N2CCN(C3c4ccc(Cl)cc4CCc4cc(Br)cnc43)CC2)CC1 (centres undefined) |  |  |  |  |  | 
72 | > 38000 | 170 | 27200 | 2 | 17600 | 65 | 24 | 3000 | O=C(CC1CCNCC1)N1CCN(C2c3ccc(Cl)cc3CCc3cc(Br)cnc32)CC1 (centres undefined) |  |  |  |  |  | 

SMILES | IC50 [7] [nM] | IC50 [8] [nM] | IC50 [9] [nM] | AUC at 24 h [12] [ng·h/mL] | half-life [13] [h] | AUC at 24 h [14] [ng·h/mL] | bioavailability [15] [%] | Time above IC50 (Mus musculus [16]) [h] | Cmax [17] [nM] | bioavailability [1] [%] | AUC at 24 h [2] [ng·h/mL] | half-life [3] [h] | AUC at 24 h [4] [ng·h/mL] | Cmax [6] [nM] | further results
O=C(Cc1ccncc1)N1CCN(C2c3ccc(Cl)cc3CCc3cc(Br)cnc32)CC1 (centres undefined) | 12 | > 39000 | 380 |  |  |  |  |  |  | 20.8 | 1100 | 0.74 |  | 900 | Time above IC50 [5]: 6 h; AUC [10]: 1100 ng·h/mL
O=C(Cc1cc[n+]([O-])cc1)N1CCN([C@H]2c3ccc(Cl)cc3CCc3cc(Br)cnc32)CC1 |  | > 76000 |  |  |  |  |  |  |  | 100 | 26100 | 1.9 |  | 24600 | Time above IC50 (Cynomolgus monkey [18]): 24 h; Time above IC50 (Mus musculus [11]): 7 h; AUC (Mus musculus [19]): 35300 ng·h/mL; AUC at 8 h [20]: 58100 ng·h/mL; Cmax [21]: 8000 nM
O=C(Cc1cc[n+]([O-])cc1)N1CCN(C2c3ccc(Cl)cc3C=Cc3cc(Br)cnc32)CC1 (centres undefined) |  |  | 350 |  |  |  |  |  |  |  |  |  | 11700 |  | Time above IC50 (Cynomolgus monkey [23]): 31 h; Cmax [24]: 1900 nM
O=C(Cc1cc[n+]([O-])cc1)N1CCN([C@@H]2c3ccc(Cl)cc3CCc3cccnc32)CC1 | 1200 |  |  |  | 1.1 |  |  |  |  | 53 |  |  | 11300 | 3000 | Time above IC50 [25]: 2 h; AUC at 24 h [26]: 6000 ng·h/mL
